# Results reported in publication PMC4130767 (Bioorganic & medicinal chemistry letters, 2014).
# Tested on: serine hydrolases in the HeLa cell membrane protein fraction
# Assay: ABPP-SILAC identification of serine hydrolase targets in cells
# Type: cell-based
# Conditions: 20 μM, 4 h, FP-biotin probe
# Method in brief: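 Intact HeLa cells were cultured with test compound at 20 μM or DMSO control for 4 h. Membrane proteins were then isolated and labelled with FP-biotin probe for ABPP-SILAC. The read-out is the light/heavy ratio per serine hydrolase: 1 means no inhibition and 0 means complete inhibition. Two independent replicates were run.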
row,SMILES,selectivity/sensitivity profile against serine hydrolases
1,N#Cc1cnn(C(=O)N2CCCCC2)c1 [compound 12],more sensitive nature
2,O=C(N1CCCCC1)n1cccn1 [compound 10],more selective nature
